Values after ≈ are worked out from the molar mass of the structure shown. Active and inactive are the calls of the source. The calls are words filed in the database; no cut-off is given here.
Experiments:
Staphylococcus aureus [1] = test: Antimicrobial activity against Staphylococcus aureus MTCC 96 assessed as growth inhibition after 24 hrs by agar well diffusion method; type: functional; details: MTCC 96, 24 h
Bacillus subtilis [2] = test: Antimicrobial activity against Bacillus subtilis MTCC 121 assessed as growth inhibition after 24 hrs by agar well diffusion method; type: functional; details: MTCC 121, 24 h
Staphylococcus aureus [3] = test: Antimicrobial activity against Staphylococcus aureus MLS16 MTCC 2940 assessed as growth inhibition after 24 hrs by agar well diffusion method; type: functional; details: MLS16 MTCC 2940, 24 h
Micrococcus luteus [4] = test: Antimicrobial activity against Micrococcus luteus MTCC 2470 assessed as growth inhibition after 24 hrs by agar well diffusion method; type: functional; details: MTCC 2470, 24 h
Raoultella planticola [5] = test: Antimicrobial activity against Klebsiella planticola MTCC 530 assessed as growth inhibition after 24 hrs by agar well diffusion method; type: functional; details: MTCC 530, 24 h
Escherichia coli [6] = test: Antimicrobial activity against Escherichia coli MTCC 739 assessed as growth inhibition after 24 hrs by agar well diffusion method; type: functional; details: MTCC 739, 24 h
Pseudomonas aeruginosa = test: Antimicrobial activity against Pseudomonas aeruginosa MTCC 2453 assessed as growth inhibition after 24 hrs by agar well diffusion method; type: functional; details: MTCC 2453, 24 h
Candida albicans [7] = test: Antimicrobial activity against Candida albicans MTCC 3017 assessed as growth inhibition after 24 hrs by agar well diffusion method; type: functional; details: MTCC 3017, 24 h
Candida albicans [8] = test: Antimicrobial activity against Candida albicans MTCC 183 assessed as growth inhibition after 24 hrs by agar well diffusion method; type: functional; details: MTCC 183, 24 h
Candida albicans [9] = test: Antimicrobial activity against Candida albicans MTCC 227 assessed as growth inhibition after 24 hrs by agar well diffusion method; type: functional; details: MTCC 227, 24 h
Candida albicans [10] = test: Antimicrobial activity against Candida albicans MTCC 854 assessed as growth inhibition after 24 hrs by agar well diffusion method; type: functional; details: MTCC 854, 24 h
Candida albicans [11] = test: Antimicrobial activity against Candida albicans MTCC 1637 assessed as growth inhibition after 24 hrs by agar well diffusion method; type: functional; details: MTCC 1637, 24 h
Candida albicans [12] = test: Antimicrobial activity against Candida albicans MTCC 3018 assessed as growth inhibition after 24 hrs by agar well diffusion method; type: functional; details: MTCC 3018, 24 h
Candida albicans [13] = test: Antimicrobial activity against Candida albicans MTCC 3958 assessed as growth inhibition after 24 hrs by agar well diffusion method; type: functional; details: MTCC 3958, 24 h
Candida albicans [14] = test: Antimicrobial activity against Candida albicans MTCC 4748 assessed as growth inhibition after 24 hrs by agar well diffusion method; type: functional; details: MTCC 4748, 24 h
Candida albicans [15] = test: Antimicrobial activity against Candida albicans MTCC 7315 assessed as growth inhibition after 24 hrs by agar well diffusion method; type: functional; details: MTCC 7315, 24 h
Candida parapsilosis [16] = test: Antimicrobial activity against Candida parapsilosis MTCC 1744 assessed as growth inhibition after 24 hrs by agar well diffusion method; type: functional; details: Lodderomyces parapsilosis, MTCC 1744, 24 h
[Candida] aaseri [17] = Antimicrobial activity against Candida aaseri MTCC 1962 assessed as growth inhibition after 24 hrs by agar well diffusion method; type: functional; details: Yamadazyma aaseri, MTCC 1962, 24 h
Nakaseomyces glabratus [18] = test: Antimicrobial activity against Candida glabrata MTCC 3019 assessed as growth inhibition after 24 hrs by agar well diffusion method; type: functional; details: MTCC 3019, 24 h
Pichia kudriavzevii [19] = test: Antimicrobial activity against Candida krusei MTCC 3020 assessed as growth inhibition after 24 hrs by agar well diffusion method; type: functional; details: MTCC 3020, 24 h
Pichia sporocuriosa [20] = test: Antimicrobial activity against Issatchenkia hanoiensis MTCC 4755 assessed as growth inhibition after 24 hrs by agar well diffusion method; type: functional; details: MTCC 4755, 24 h
Staphylococcus aureus [21] = test: Bactericidal activity against Staphylococcus aureus MTCC 96 after 24 hrs by serial dilution method; type: functional; details: MTCC 96, 24 h
Bacillus subtilis [22] = test: Bactericidal activity against Bacillus subtilis MTCC 121 after 24 hrs by serial dilution method; type: functional; details: MTCC 121, 24 h
Staphylococcus aureus [23] = test: Bactericidal activity against Staphylococcus aureus MLS16 MTCC 2940 after 24 hrs by serial dilution method; type: functional; details: MLS16 MTCC 2940, 24 h
Micrococcus luteus [24] = test: Bactericidal activity against Micrococcus luteus MTCC 2470 after 24 hrs by serial dilution method; type: functional; details: MTCC 2470, 24 h
Raoultella planticola [25] = test: Bactericidal activity against Klebsiella planticola MTCC 530 after 24 hrs by serial dilution method; type: functional; details: MTCC 530, 24 h
Escherichia coli [26] = test: Bactericidal activity against Escherichia coli MTCC 739 after 24 hrs by serial dilution method; type: functional; details: MTCC 739, 24 h
Candida albicans [27] = test: Fungicidal activity against Candida albicans MTCC 3017 after 24 hrs by serial dilution method; type: functional; details: MTCC 3017, 24 h
Candida albicans [28] = test: Fungicidal activity against Candida albicans MTCC 183 after 24 hrs by serial dilution method; type: functional; details: MTCC 183, 24 h
Candida albicans [29] = test: Fungicidal activity against Candida albicans MTCC 227 after 24 hrs by serial dilution method; type: functional; details: MTCC 227, 24 h
Candida albicans [30] = test: Fungicidal activity against Candida albicans MTCC 854 after 24 hrs by serial dilution method; type: functional; details: MTCC 854, 24 h
Candida albicans [31] = test: Fungicidal activity against Candida albicans MTCC 1637 after 24 hrs by serial dilution method; type: functional; details: MTCC 1637, 24 h
Candida albicans [32] = test: Fungicidal activity against Candida albicans MTCC 3018 after 24 hrs by serial dilution method; type: functional; details: MTCC 3018, 24 h
Candida albicans [33] = test: Fungicidal activity against Candida albicans MTCC 3958 after 24 hrs by serial dilution method; type: functional; details: MTCC 3958, 24 h
Candida albicans [34] = test: Fungicidal activity against Candida albicans MTCC 4748 after 24 hrs by serial dilution method; type: functional; details: MTCC 4748, 24 h
Candida albicans [35] = test: Fungicidal activity against Candida albicans MTCC 7315 after 24 hrs by serial dilution method; type: functional; details: MTCC 7315, 24 h
Candida parapsilosis [36] = test: Fungicidal activity against Candida parapsilosis MTCC 1744 after 24 hrs by serial dilution method; type: functional; details: Lodderomyces parapsilosis, MTCC 1744, 24 h
[Candida] aaseri [37] = Fungicidal activity against Candida aaseri MTCC 1962 after 24 hrs by serial dilution method; type: functional; details: Yamadazyma aaseri, MTCC 1962, 24 h
Nakaseomyces glabratus [38] = test: Fungicidal activity against Candida glabrata MTCC 3019 after 24 hrs by serial dilution method; type: functional; details: MTCC 3019, 24 h
Pichia kudriavzevii [39] = test: Fungicidal activity against Candida krusei MTCC 3020 after 24 hrs by serial dilution method; type: functional; details: MTCC 3020, 24 h
Pichia sporocuriosa [40] = test: Fungicidal activity against Issatchenkia hanoiensis MTCC 4755 after 24 hrs by serial dilution method; type: functional; details: MTCC 4755, 24 h
Staphylococcus aureus [41] = test: Antibiofilm activity against Staphylococcus aureus MTCC 96 after 24 hrs by crystal violet staining based assay; type: functional, organism-based; details: MTCC 96, 24 h
Outline: (§1)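 Biofilm inhibition tested for amine esters and esterquats. IC50 values (µg/mL) are the mean of three determinations, with ciprofloxacin as reference.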

Bacillus subtilis [42] = test: Antibiofilm activity against Bacillus subtilis MTCC 121 after 24 hrs by crystal violet staining based assay; type: functional, organism-based; details: MTCC 121, 24 h; outline: as §1
Staphylococcus aureus [43] = test: Antibiofilm activity against Staphylococcus aureus MLS16 MTCC 2940 after 24 hrs by crystal violet staining based assay; type: functional, organism-based; details: MLS16 MTCC 2940, 24 h; outline: as §1
Micrococcus luteus [44] = test: Antibiofilm activity against Micrococcus luteus MTCC 2470 after 24 hrs by crystal violet staining based assay; type: functional, organism-based; details: MTCC 2470, 24 h; outline: as §1
Staphylococcus aureus [45] = test: Bactericidal activity against Staphylococcus aureus MLS16 MTCC 2940 sessile forms assessed as increase in intracellular ROS accumulation in at 0.5 to 2 ug/mL after 24 hrs by DCFHDA staining based fluorometric assay; type: functional, organism-based
Outline: (§2)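 Intracellular ROS measured in cells of mature biofilms using the general ROS fluorescent probe 2′,7′-dichlorofluorescein-diacetate (DCFH-DA), read as increase in fluorescence. Sessile cells and the supernatant were measured separately.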

Staphylococcus aureus [46] = test: Bactericidal activity against Staphylococcus aureus MLS16 MTCC 2940 assessed as increase in intracellular ROS accumulation in at 0.5 to 2 ug/mL after 24 hrs by DCFHDA staining based fluorometric assay; type: functional, organism-based; outline: as §2

Question: Which results are given for `CCCCCC[N+](C)(CCCCCCCCCCC(=O)OC)CCCCCCCCCCC(=O)OC.[Cl-]`?
Answer: MIC (Staphylococcus aureus [1]): 3.9 µg/mL; MIC (Bacillus subtilis [2]): 7.8 µg/mL; MIC (Staphylococcus aureus [3]): 3.9 µg/mL; MIC (Micrococcus luteus [4]): 1.9 µg/mL; MIC (Raoultella planticola [5]): > 125 µg/mL; MIC (Escherichia coli [6]): > 125 µg/mL; MIC (Pseudomonas aeruginosa): > 125 µg/mL; MIC (Candida albicans [7]): 7.8 µg/mL; MIC (Candida albicans [8]): 15.6 µg/mL; MIC (Candida albicans [9]): 15.6 µg/mL; MIC (Candida albicans [10]): 31.2 µg/mL; MIC (Candida albicans [11]): 15.6 µg/mL; MIC (Candida albicans [12]): 15.6 µg/mL; MIC (Candida albicans [13]): 15.6 µg/mL; MIC (Candida albicans [14]): 7.8 µg/mL; MIC (Candida albicans [15]): 15.6 µg/mL; MIC (Candida parapsilosis [16]): 15.6 µg/mL; MIC ([Candida] aaseri [17]): 7.8 µg/mL; MIC (Nakaseomyces glabratus [18]): 15.6 µg/mL; MIC (Pichia kudriavzevii [19]): 31.2 µg/mL; MIC (Pichia sporocuriosa [20]): 15.6 µg/mL; MBC (Staphylococcus aureus [21]): 7.8 µg/mL; MBC (Bacillus subtilis [22]): 15.6 µg/mL; MBC (Staphylococcus aureus [23]): 3.9 µg/mL; MBC (Micrococcus luteus [24]): 3.9 µg/mL; MBC (Raoultella planticola [25]): > 125 µg/mL; MBC (Escherichia coli [26]): > 125 µg/mL; MFC (Candida albicans [27]): 15.6 µg/mL; MFC (Candida albicans [28]): 31.2 µg/mL; MFC (Candida albicans [29]): 31.2 µg/mL; MFC (Candida albicans [30]): 62.5 µg/mL; MFC (Candida albicans [31]): 31.2 µg/mL; MFC (Candida albicans [32]): 31.2 µg/mL; MFC (Candida albicans [33]): 15.6 µg/mL; MFC (Candida albicans [34]): 7.8 µg/mL; MFC (Candida albicans [35]): 31.2 µg/mL; MFC (Candida parapsilosis [36]): 31.2 µg/mL; MFC ([Candida] aaseri [37]): 15.6 µg/mL; MFC (Nakaseomyces glabratus [38]): 31.2 µg/mL; MFC (Pichia kudriavzevii [39]): 62.5 µg/mL; MFC (Pichia sporocuriosa [40]): 31.2 µg/mL; IC50 (Staphylococcus aureus [41]): 1.9 µg/mL; IC50 (Bacillus subtilis [42]): 4.1 µg/mL; IC50 (Staphylococcus aureus [43]): 0.9 µg/mL; IC50 (Micrococcus luteus [44]): 1.5 µg/mL; Activity (Staphylococcus aureus [45]): Active

Question: `O=C(O)c1cn(C2CC2)c2cc(N3CCNCC3)c(F)cc2c1=O` [CIPROFLOXACIN] was tested. Which MIC (Staphylococcus aureus [1]) did it give?
Answer: The MIC was 0.9 µg/mL (≈ 2.72 µM).

Question: What about the MIC (Bacillus subtilis [2]) of the same molecule?
Answer: The MIC was 0.9 µg/mL (≈ 2.72 µM).

Question: And the MIC (Staphylococcus aureus [3])?
Answer: The MIC was 0.9 µg/mL (≈ 2.72 µM).

Question: What about the MIC (Micrococcus luteus [4]) of the same molecule?
Answer: Its MIC is 0.9 µg/mL (≈ 2.72 µM).

Question: And the MIC (Raoultella planticola [5])?
Answer: The MIC was 0.9 µg/mL (≈ 2.72 µM).

Question: What about the MIC (Escherichia coli [6]) of the same molecule?
Answer: Its MIC is 0.9 µg/mL (≈ 2.72 µM).

Question: What about the MIC (Pseudomonas aeruginosa) of the same molecule?
Answer: Its MIC is 0.9 µg/mL (≈ 2.72 µM).

Question: And the MBC (Staphylococcus aureus [21])?
Answer: The MBC was 1.9 µg/mL (≈ 5.73 µM).

Question: What about the MBC (Bacillus subtilis [22]) of the same molecule?
Answer: Its MBC is 0.9 µg/mL (≈ 2.72 µM).

Question: And the MBC (Staphylococcus aureus [23])?
Answer: The MBC was 0.9 µg/mL (≈ 2.72 µM).

Question: What about the MBC (Micrococcus luteus [24]) of the same molecule?
Answer: The MBC was 1.9 µg/mL (≈ 5.73 µM).

Question: What about the MBC (Raoultella planticola [25]) of the same molecule?
Answer: Its MBC is 1.9 µg/mL (≈ 5.73 µM).

Question: And the MBC (Escherichia coli [26])?
Answer: The MBC was 1.9 µg/mL (≈ 5.73 µM).

Question: And the IC50 (Bacillus subtilis [42])?
Answer: Its IC50 is 0.5 µg/mL (≈ 1.51 µM).

Question: What about the IC50 (Staphylococcus aureus [43]) of the same molecule?
Answer: Its IC50 is 0.4 µg/mL (≈ 1.21 µM).

Question: What about the IC50 (Micrococcus luteus [44]) of the same molecule?
Answer: Its IC50 is 0.6 µg/mL (≈ 1.81 µM).

Question: What about the Activity (Staphylococcus aureus [46]) of the same molecule?
Answer: The Activity was “Active”.

Source: ChEMBL document CHEMBL3784971, “Synthesis, characterization, antimicrobial and biofilm inhibitory studies of new esterquats” (Bioorg Med Chem Lett, 2016)
